Data on 13 compounds can be found in ChEMBL document CHEMBL4616650, “Spongian Diterpenoids Derived from the Antarctic Sponge Dendrilla antarctica Are Potent Inhibitors of the Leishmania Parasite” (J Nat Prod, 2020).

Molecules are shown by their SMILES. A value given as a limit tells only on which side of the number the result lay.

The test system of one data set is Leishmania donovani. The data set is described as follows: Antileishmanial activity against Leishmania donovani MHOM/SD/75/1246/130 amastigotes infected in mouse J774A.1 cells incubated for 72 hrs by DRAQ5 fluorescent probe based assay. Type of data set: functional, organism-based. The settings on record: MHOM/SD/75/1246/130, J774.A1, 72 h. The procedure, abridged: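 Axenic amastigotes grown at 37 °C in RPMI 1640 pH 5.5 with HEPES, MES, hemin, xanthine, Tween-80, tryptone-peptone, 20% heat-inactivated FBS. 2000 J774A.1 macrophages per well infected at 10:1 parasites:cells, 24 h, 37 °C, 5% CO2; extracellular parasites washed off. Compounds from 10 μg/mL top, 1:2 serial dilutions, 72 h. Fixed 2% paraformaldehyde, DraQ5 5 μM nuclear stain; high-content imaging counts amastigotes per 500 macrophages; IC50 derived.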

Another data set deals with J774.A1. The data set is described as follows: Cytotoxicity against mouse J774A.1 cells incubated for 72 hrs by CellTiter 96 AQueous One solution cell proliferation assay. In kind it is cell-based. The settings on record: J774.A1, 72 h. The gist of the method:
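J774A.1 macrophages in RPMI 1640 with 10% heat-inactivated FBS, pH 7.2. Seeded at 50 000 cells per well with six 2-fold dilutions, final 50 to 1.6 μg/mL, 72 h at 37 °C, 5% CO2. MTS reagent added for a further 4 h; absorbance read at 490 nm.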

Data set [1] is described as follows: Selectivity index, ratio of cytotoxicity against mouse J774A.1 cells to antileishmanial activity against Leishmania donovani MHOM/SD/75/1246/130 amastigotes infected in mouse J774A.1 cells. Type of data set: toxicity, cell-based. The settings on record: read-out: Ratio IC50.

`CO[C@H]1O[C@@H](OC(C)=O)c2ccc([C@@]3(C)CCCC(C)(C)C3)c([C@@H](C)C(=O)O)c21`: the IC50 came out at 12 µM with Leishmania donovani and 62.9 µM with J774.A1.

`CC(=O)O[C@@H]1O[C@H]2OC(=O)[C@H](C)C3C([C@@]4(C)CCCC(C)(C)C4)=CC=C1C32` (stereo partly specified): the half-maximal inhibitory concentration (IC50) in the data set with Leishmania donovani worked out at 3.1 µM; with J774.A1, 12.3 µM. Also, the selectivity ratio in data set [1] was 4.

`CO[C@H]1O[C@H](OC)c2c1ccc([C@@]1(C)CCCC(C)(C)C1)c2[C@@H](C)C(=O)O`: the IC50 was 1.4 µM in the data set on Leishmania donovani and more than 133 µM in the data set with J774.A1. Further, in data set [1], the selectivity ratio is more than 95.

Consider `CCCCCCCCCCCCCCCCOP(=O)([O-])OCC[N+](C)(C)C` [MILTEFOSINE], for which the results for the half-inhibitory concentration (IC50) in the data set with Leishmania donovani and in the data set with J774.A1 were 2.9 µM and more than 120 µM, respectively.

Consider `CC(=O)O[C@@H]1O[C@H]2OCC3=C(C)[C@@H]([C@@]4(C)CCCC(C)(C)C4)CC[C@@H]1[C@H]32`, for which the IC50 was 11.2 µM with Leishmania donovani and 73.4 µM with J774.A1.

Consider `CO[C@H]1OC(=O)c2ccc([C@@]3(C)CCCC(C)(C)C3)c([C@@H](C)C(=O)O)c21`, for which the half-maximal inhibitory concentration (IC50) in the data set on Leishmania donovani was 26.7 µM; with J774.A1, 42.4 µM.

Consider `CC(=O)O[C@@H]1O[C@H]2OC(=O)[C@H](C)C3=C([C@@]4(C)CCCC(C)(C)C4)CC[C@@H]1[C@H]32`, for which the IC50 with Leishmania donovani is 3.5 µM; with J774.A1 it was more than 133 µM. For the same compound, in data set [1], the selectivity ratio was more than 38.

As for `CO[C@@H]1O[C@H](OC)c2c1ccc([C@@]1(C)CCCC(C)(C)C1)c2[C@@H](C)C(=O)O`, the IC50 is 6.5 µM in the data set on Leishmania donovani and more than 133 µM in the data set with J774.A1.

As for `CO[C@H]1OC(=O)[C@H](C)c2c([C@@]3(C)CCCC(C)(C)C3)ccc(C=O)c21`, the IC50 was more than 29 µM in the data set with Leishmania donovani and 54.6 µM in the data set on J774.A1.

For `C[C@H]1C(=O)O[C@@H](O)c2c(C=O)ccc([C@@]3(C)CCCC(C)(C)C3)c21`, the half-maximal inhibitory concentration (IC50) in the data set with Leishmania donovani was 1.9 µM; in the data set on J774.A1, more than 150 µM. For the same compound, the selectivity ratio in data set [1] was more than 100.

With `CO[C@H]1O[C@@H](OC)c2c1ccc([C@@]1(C)CCCC(C)(C)C1)c2[C@@H](C)C(=O)O` [MEMBRANOLIDE D], the concentration for half-maximal inhibition (IC50) came out at 6.6 µM in the data set with Leishmania donovani and 95 µM with J774.A1.

As to `CO[C@@H]1O[C@@H](OC)c2c1ccc([C@@]1(C)CCCC(C)(C)C1)c2[C@@H](C)C(=O)O` [MEMBRANOLIDE C], the IC50 was 0.8 µM in the data set with Leishmania donovani and more than 133 µM in the data set on J774.A1. Besides, the selectivity ratio in data set [1] was more than 166.

On to `COC(=O)[C@H](C)c1c([C@@]2(C)CCCC(C)(C)C2)ccc2c1C(=O)OC2`, for which the IC50 was 9.7 µM in the data set on Leishmania donovani and 76.8 µM in the data set with J774.A1.

A word on the IC50: it is the concentration that gives 50% inhibition. A lower IC50 goes with higher potency.
